One test relates to RKO/E6. The experiment in a line: Induction of apoptosis in RKO/E6 cells. Format: functional, cell-based. As to conditions: Homo sapiens. The procedure, abridged:
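RKO/E6 cells are RKO cells expressing HPV16 E6 protein, which inactivates endogenous p53. They are used to test p53 dependence of the apoptotic response.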

The subject of test [1] is RKO. The experiment in a line: Cell cycle arrest in RKO cells by accumulation at G2/M phase. To be noted: Homo sapiens. In kind it is functional, cell-based.
Test [2] has as its system RKO. In words: Cell cycle arrest in RKO cells by accumulation at G2 phase. Format: functional, cell-based. As to conditions: Homo sapiens.
Test [3] deals with RKO. In words: Stabilization of p53 level in RKO cells. In kind it is functional, cell-based. As to conditions: Homo sapiens.
For another test, the system named is RPE. The experiment in a line: Induction of p21WAF1/CIP1 level in RPE cells. As to conditions: Homo sapiens. Format: functional, cell-based. A digest of the protocol:
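Primary human retinal pigment epithelial (RPE) cells were exposed to each compound at 1–20 µM for 24 h. Whole-cell extracts were resolved by SDS 12% polyacrylamide gel electrophoresis and read out by Western blotting.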

Test [4] concerns RKO. In words: Cell cycle arrest in RKO cells by accumulation at G1 phase. In kind it is functional, Homo sapiens.
Test [5] deals with RKO. In words: Induction of apoptosis in RKO cells. Format: functional, cell-based. To be noted: Homo sapiens.

The source made the active and inactive calls. No cut-off for these calls is given here.

For the molecule `O=c1nc2n(-c3ccccc3Cl)c3cccc(Cl)c3cc-2c(=O)[nH]1`, the result in the test on RKO/E6, with RKO [1], in the test on RKO [2] and with RKO [3] was Active.
On to `O=c1nc2n(-c3cccc(Cl)c3)c3ccc([N+](=O)[O-])cc3cc-2c(=O)[nH]1`, for which the outcome in the test on RKO/E6 was inactive. In addition, the outcome with RPE and with RKO [3] was Active. This molecule displayed an Activity in the test on RKO [4] of 75%.
As for `O=c1nc2n(-c3ccc(Cl)cc3)c3ccc(C(F)(F)F)cc3cc-2c(=O)[nH]1`, the outcome with RKO/E6, in the test on RPE, in the test with RKO [3] and in the test on RKO [5] was inactive.
Turning to `Cc1ccc(-n2c3nc(=O)[nH]c(=O)c-3cc3c(Cl)cccc32)cc1`, the outcome in the test with RKO/E6 was inactive. The outcome in the test on RPE and with RKO [3] was Active. The Activity with RKO [4] is 73%.
Regarding `O=c1nc2n(-c3ccccc3Cl)c3ccc([N+](=O)[O-])cc3cc-2c(=O)[nH]1`, the outcome in the test on RKO/E6, with RKO [1], in the test on RKO [2], in the test on RPE and in the test with RKO [3] was Active.
Regarding `Cc1ccc(-n2c3nc(=O)[nH]c(=O)c-3cc3c(C(F)(F)F)cccc32)cc1`, the result in the test on RKO/E6, in the test on RPE, with RKO [3] and in the test with RKO [5] was inactive. The Activity in the test with RKO [4] turned out to be 62%.
For `O=c1nc2n(-c3ccc(Cl)cc3)c3cccc(Cl)c3cc-2c(=O)[nH]1`, in the test with RKO/E6, the result was inactive. The outcome in the test on RPE, in the test on RKO [3] and with RKO [4] (Homo sapiens) was Active.

Source of the values: ChEMBL document CHEMBL1144520, “Synthesis of 5-deazaflavin derivatives and their activation of p53 in cells” (2007).
